In BindingDB's records for PubMed 19295546 (Mayo Clinic) one finds IC50 data, which are given here for 1 molecule.

Assay [1] has as its target T1, Signal transducer and activator of transcription 5A (Homo sapiens, UniProt P42229).
T1 sequence (P42229 whole entry): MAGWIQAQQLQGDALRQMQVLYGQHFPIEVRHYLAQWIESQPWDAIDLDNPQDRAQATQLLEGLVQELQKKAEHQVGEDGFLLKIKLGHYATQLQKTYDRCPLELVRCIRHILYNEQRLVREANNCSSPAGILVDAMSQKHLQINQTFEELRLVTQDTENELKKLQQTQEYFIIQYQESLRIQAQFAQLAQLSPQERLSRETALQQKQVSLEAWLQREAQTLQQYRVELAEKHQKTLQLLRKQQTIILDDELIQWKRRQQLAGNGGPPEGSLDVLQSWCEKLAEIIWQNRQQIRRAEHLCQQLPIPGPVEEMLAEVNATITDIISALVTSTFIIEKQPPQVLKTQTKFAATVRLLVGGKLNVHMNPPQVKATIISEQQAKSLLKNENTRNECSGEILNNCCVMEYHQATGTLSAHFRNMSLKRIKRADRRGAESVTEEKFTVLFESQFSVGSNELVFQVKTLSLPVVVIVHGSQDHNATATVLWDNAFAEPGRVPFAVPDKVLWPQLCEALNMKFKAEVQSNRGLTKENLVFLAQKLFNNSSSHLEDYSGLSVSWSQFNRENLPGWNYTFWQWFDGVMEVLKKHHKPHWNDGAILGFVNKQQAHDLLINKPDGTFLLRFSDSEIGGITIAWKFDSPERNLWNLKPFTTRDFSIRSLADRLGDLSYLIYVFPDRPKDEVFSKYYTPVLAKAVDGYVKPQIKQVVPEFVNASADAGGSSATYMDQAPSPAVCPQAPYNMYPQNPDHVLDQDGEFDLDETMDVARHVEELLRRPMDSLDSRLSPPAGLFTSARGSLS
Kind of assay: Inhibition of STAT5 phosphorylation in human HEL cells by Western blot analysis. The method, boiled down:
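HEL cells were starved overnight in RPMI with 1% FCS, then exposed to compound for 2 h at 37 °C. Cells were lysed in RIPA buffer (50 mM HEPES pH 7.4, 150 mM NaCl, 1% Triton X-100, deoxycholate, 0.1% SDS) with protease and phosphatase inhibitors. Protein was quantified by Bradford assay and blots were developed by chemiluminescence. Membranes were stripped and reprobed for total STAT5.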

Assay [2] concerns the target Signal transducer and activator of transcription 3 (Homo sapiens, UniProt P40763). The assay can be described thus: Inhibition of STAT3 phosphorylation in human HEL cells by Western blot analysis.
For assay [3], the target named is 3-phosphoinositide-dependent protein kinase 1 (PDPK1) (Homo sapiens) (UniProt O15530). Kind of assay: Inhibition of PDK1 (unknown origin).

Sequence of Signal transducer and activator of transcription 3 (P40763 whole entry): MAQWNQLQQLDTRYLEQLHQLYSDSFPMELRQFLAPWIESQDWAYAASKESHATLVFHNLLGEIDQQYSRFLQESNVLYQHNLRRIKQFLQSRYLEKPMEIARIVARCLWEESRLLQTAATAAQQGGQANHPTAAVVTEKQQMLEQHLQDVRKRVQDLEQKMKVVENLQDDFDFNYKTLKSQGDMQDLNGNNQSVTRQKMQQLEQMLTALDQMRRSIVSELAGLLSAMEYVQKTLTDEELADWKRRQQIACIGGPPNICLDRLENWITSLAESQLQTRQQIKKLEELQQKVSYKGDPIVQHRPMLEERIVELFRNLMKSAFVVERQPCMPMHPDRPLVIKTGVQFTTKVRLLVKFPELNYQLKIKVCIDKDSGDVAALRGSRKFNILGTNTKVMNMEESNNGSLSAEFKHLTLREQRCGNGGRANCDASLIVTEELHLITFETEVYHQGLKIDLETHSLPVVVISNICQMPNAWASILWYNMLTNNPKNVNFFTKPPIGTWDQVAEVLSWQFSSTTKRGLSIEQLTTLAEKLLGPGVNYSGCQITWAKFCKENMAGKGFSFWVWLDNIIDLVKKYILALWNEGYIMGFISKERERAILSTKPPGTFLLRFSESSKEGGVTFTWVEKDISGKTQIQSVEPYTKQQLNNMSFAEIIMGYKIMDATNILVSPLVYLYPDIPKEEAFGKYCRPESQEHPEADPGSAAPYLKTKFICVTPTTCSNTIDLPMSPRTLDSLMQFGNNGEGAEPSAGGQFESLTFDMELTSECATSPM

As for `N#CCNC(=O)c1ccc(-c2ccnc(Nc3ccc(N4CCOCC4)cc3)n2)cc1` [N-(cyanomethyl)-4-(2-(4-morpholinophenylamino)pyrimidin-4-yl)benzamide], the IC50 in assay [1] is 0.4 µM; in assay [2], 2.5 µM; in assay [3] it was over 1 µM.
